Data: ChEMBL document CHEMBL1131340, “alpha-Substituted malonester amides: tools to define the relationship between ACAT inhibition and adrenal toxicity” (J Med Chem, 1998)

How the values were obtained:
[1] = target: T1, Sterol O-acyltransferase 1 (Rattus norvegicus, UniProt O70536); assay: In vitro Acyl coenzyme A:cholesterol acyltransferase inhibition in hepatic microsomes isolated from cholesterol-fed rats; parameters: species or system Liver
T1 sequence (O70536 whole entry): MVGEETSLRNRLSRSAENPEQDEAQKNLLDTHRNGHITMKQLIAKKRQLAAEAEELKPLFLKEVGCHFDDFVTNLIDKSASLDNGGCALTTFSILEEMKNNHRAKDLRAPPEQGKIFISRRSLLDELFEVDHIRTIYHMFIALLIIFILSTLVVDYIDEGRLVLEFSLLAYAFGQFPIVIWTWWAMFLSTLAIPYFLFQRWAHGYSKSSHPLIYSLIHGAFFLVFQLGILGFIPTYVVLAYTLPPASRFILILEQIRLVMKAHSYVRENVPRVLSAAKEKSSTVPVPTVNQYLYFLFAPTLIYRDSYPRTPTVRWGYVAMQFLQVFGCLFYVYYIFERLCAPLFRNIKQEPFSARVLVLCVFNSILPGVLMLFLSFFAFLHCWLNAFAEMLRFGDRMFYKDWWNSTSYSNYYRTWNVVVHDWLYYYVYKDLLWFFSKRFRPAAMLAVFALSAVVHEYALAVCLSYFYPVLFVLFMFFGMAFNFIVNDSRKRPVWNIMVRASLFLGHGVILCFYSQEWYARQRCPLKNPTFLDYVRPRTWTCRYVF
Method in brief: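 Hepatic microsomes from cholesterol-fed rats (LAI screen); ACAT inhibition reported as IC50.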

[2] = tested on: Rattus norvegicus; assay: Percent change in total cholesterol level in cholic acid (0.5%),cholesterol(1.5%),peanut oil(5.5%) fed rats at 30 mg/kg.; format: functional
Method in brief: (§1)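 Acute screen (APCC) in male Sprague-Dawley rats, 200–225 g. Compound given orally as a suspension in water with carboxymethylcellulose (1.5%) and Tween-20 (0.2%). Rats then ate a high-fat, high-cholesterol PCC meal (peanut oil 5.5%, cholesterol 1.5%, cholic acid 0.5%). Plasma total cholesterol measured and expressed as percent change from controls.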

[3] = tested on: Rattus norvegicus; assay: Percent change in total cholesterol level in cholic acid (0.5%),cholesterol(1.5%),peanut oil(5.5%) fed rats at 3 mg/kg.; format: functional; method in brief: as §1
[4] = tested on: Rattus norvegicus; assay: Percent of high density lipoprotein cholesterol was in cholesterol fed rat at the dose of 30 mg/kg; format: functional
[5] = tested on: Rattus norvegicus; assay: Percent of non high density lipoprotein cholesterol measured in cholesterol fed rat at the dose of 30 mg/kg; format: functional
[6] = tested on: Rattus norvegicus; assay: Percent of high density lipoprotein cholesterol was in cholesterol fed rat at the dose of 10 mg/kg; format: functional
[7] = tested on: Rattus norvegicus; assay: Percent of non high density lipoprotein cholesterol measured in cholesterol fed rat at the dose of 10 mg/kg; format: functional
[8] = tested on: Rattus norvegicus; assay: Percent of high density lipoprotein cholesterol was measured in cholesterol fed rat at the dose of 10 mg/kg; format: functional
[9] = target: T2, Acyl-CoA:cholesterol acyltransferase (Oryctolagus cuniculus) (UniProt Q95214); assay: Percent inhibition of cholesterol of ACAT by ABIO bioassay at the dose of 25 mg/kg in rabbits.; format: functional, organism-based; parameters: dose 25 mg/kg
T2 sequence (whole entry): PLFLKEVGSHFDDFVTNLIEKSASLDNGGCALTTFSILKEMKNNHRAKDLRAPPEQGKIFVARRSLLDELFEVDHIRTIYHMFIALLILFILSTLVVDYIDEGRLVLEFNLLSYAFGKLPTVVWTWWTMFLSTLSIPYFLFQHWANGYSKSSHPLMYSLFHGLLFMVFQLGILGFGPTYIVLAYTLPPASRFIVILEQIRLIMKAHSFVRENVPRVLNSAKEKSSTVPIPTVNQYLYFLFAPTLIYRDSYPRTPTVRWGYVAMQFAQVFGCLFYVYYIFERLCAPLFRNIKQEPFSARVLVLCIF
Method in brief: (§2)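 Oral bioactivity (ABIO) in male New Zealand White rabbits, 1.2–1.5 kg. Compound given at 25 or 50 mg/kg in the daily meal (3% peanut oil, 3% coconut oil). Plasma extracts incubated with rat liver microsomes and ACAT reaction inhibition expressed as relative percent inhibition.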

[10] = tested on: Oryctolagus cuniculus; assay: Plasma drug levels at the dose of 50 mg/kg in rabbit; format: functional, organism-based; parameters: dose 50 mg/kg
Method in brief: (§3)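 Male New Zealand White rabbits, 1.2–1.5 kg, dosed at 25 or 50 mg/kg in the daily meal (3% peanut oil, 3% coconut oil). Blood taken predose and at intervals up to 24 h. Plasma solvent-extracted and assayed by HPLC–UV; limit of quantitation 20 ng/mL.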

[11] = tested on: Oryctolagus cuniculus; assay: Plasma drug levels at the dose of 25 mg/kg in rabbit; format: functional, organism-based; parameters: dose 25 mg/kg; method in brief: as §3
[12] = organism: Rattus norvegicus; assay: Percent of non high density lipoprotein cholesterol was measured in cholesterol fed rat by using aqueous vehicle; format: functional
Method in brief: (§4)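 Chronic PCC rat screen with drug and PCC diet given together for 7 days. Compound dosed either in an aqueous carboxymethylcellulose vehicle (PCC-CMC) or in an oleic acid vehicle (PCC-OA). Change in plasma non-HDL-C measured.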

[13] = organism: Rattus norvegicus; assay: Percent of non high density lipoprotein cholesterol was measured in cholesterol fed rat by using oleic acid vehicle; format: functional; method in brief: as §4
[14] = target: T2, Acyl-CoA:cholesterol acyltransferase (Oryctolagus cuniculus); assay: Percent inhibition of cholesterol of ACAT by ABIO bioassay at the dose of 50 mg/kg in rabbits.; format: functional, organism-based; parameters: dose 50 mg/kg; method in brief: as §2
[15] = tested on: Rattus norvegicus; assay: Percent of total cholesterol was measured in cholesterol fed rat at the dose of 3 mg/kg
[16] = tested on: Rattus norvegicus; assay: Percent of total cholesterol was measured in cholesterol fed rat at the dose of 30 mg/kg

| SMILES | IC50 [1] [nM] | Delta TC [2] [%] | Delta TC [3] [%] | other results |
| --- | --- | --- | --- | --- |
| CCCCCCCCCCCCOC(=O)C(C(=O)Nc1c(C(C)C)cc(C(C)C)cc1C(C)C)c1ccccn1 (stereo unspecified) | 180 | -9 |  |  |
| CCCCCCCCCCCCCCCCCCOC(=O)C(C(=O)Nc1c(C(C)C)cccc1C(C)C)c1ccccc1 (stereo unspecified) | 200 | -25 |  |  |
| CCCCCCCCCCCCCCC(C)(C)OC(=O)C(C(=O)Nc1c(C(C)C)cccc1C(C)C)c1ccccc1 (stereo unspecified) | 72 | -37 |  |  |
| CCOC(=O)C(C)(C)C(=O)Nc1c(C(C)C)cccc1C(C)C | > 1000 | -24 |  |  |
| CCCCCCCCCCCCC(C)(C)OC(=O)C(C(=O)Nc1c(C(C)C)cccc1C(C)C)c1ccccc1 (stereo unspecified) | 12 | -26 |  |  |
| CCCCCCCCCCCCOC(=O)C(C(=O)Nc1c(OC)cc(OC)cc1OC)c1ccccc1 (stereo unspecified) |  | -51 | -51 | Of HDL-C [4]: 127%; Of non-HDL-C [5]: -71% |
| CCCCCCCCCCCCCCCCOC(=O)C(C(=O)Nc1c(C(C)C)cccc1C(C)C)c1ccccc1 (stereo unspecified) |  | -26 |  |  |
| CCCCCCCCCCCCC(C)OC(=O)C(C)(C)C(=O)Nc1c(C(C)C)cccc1C(C)C (stereo unspecified) | 21 |  |  |  |
| CCCCCCCCCCCCC(C)OC(=O)C(C(=O)Nc1c(C(C)C)cccc1C(C)C)c1ccccc1 (stereo unspecified) |  | -61 | -46 | Of HDL-C [4]: 215%; Of non-HDL-C [5]: -75% |
| CCCCCCCCOC(=O)C(C(=O)Nc1c(C(C)C)cccc1C(C)C)c1ccccc1 (stereo unspecified) |  | -56 | -46 |  |
| CCCCCCCCCCCCCCOC(=O)C(C(=O)Nc1c(C(C)C)cccc1C(C)C)c1ccccc1 (stereo unspecified) | 16 | -49 |  | Of HDL-C [4]: 28%; Of non-HDL-C [5]: -57% |
| CCCCCCCCCCC(C)OC(=O)C(C(=O)Nc1c(C(C)C)cccc1C(C)C)c1ccccc1 (stereo unspecified) | 13 | -37 |  | Of HDL-C [4]: 97%; Of non-HDL-C [5]: -64% |
| CCCCCCCCCCCCOC(=O)C(C(=O)Nc1c(C(C)C)cc(C(C)C)cc1C(C)C)c1ccccc1 (stereo unspecified) | 56 | -21 |  |  |
| CCCCCCCCCCCCC(C)OC(=O)C(C(=O)Nc1c(OC)cc(OC)cc1OC)c1ccccc1 (stereo unspecified) | 30 | -59 | -48 | Of HDL-C [4]: 272%; Of non-HDL-C [5]: -85% |
| CCCCCCCCCCOC(=O)C(C(=O)Nc1c(C(C)C)cccc1C(C)C)c1ccccc1 (stereo unspecified) | 13 | -58 | -27 | Of HDL-C [6]: -5%; Of non-HDL-C [7]: 21% |
| CCCCCC(C)OC(=O)C(C(=O)Nc1c(C(C)C)cccc1C(C)C)c1ccccc1 (stereo unspecified) | 40 | -67 | -61 | Delta HDL-C [8]: -1%; Delta non HDL-C [7]: -18% |
| CCCCCCCCCCCCOC(=O)C(C(=O)Nc1c(C(C)C)cccc1C(C)C)c1ccccc1 (stereo unspecified) | 10 | -63 | -29 | inhibition [9]: 99%; Plasma level [10]: 140 ng/mL; Plasma level [11]: 131 ng/mL; Non-HDL-C [12]: -54%; Non-HDL-C [13]: -54%; Of HDL-C [4]: 148%; Of non-HDL-C [5]: -80%; inhibition [14]: 100%; TC [15]: -29%; TC [16]: -63% |
| CCCOC(=O)C(C(=O)Nc1c(C(C)C)cccc1C(C)C)c1ccccc1 (stereo unspecified) | > 1000 | -20 |  |  |
| CCOC(=O)C(C(=O)Nc1c(C(C)C)cccc1C(C)C)c1ccccc1 (stereo unspecified) | > 5000 | -23 |  |  |
| CCCCCCCCCOC(=O)C(C(=O)Nc1c(C(C)C)cccc1C(C)C)c1ccccc1 (stereo unspecified) | 12 | -67 | -53 |  |
| CCCCC(C)(C)OC(=O)C(C(=O)Nc1c(C(C)C)cccc1C(C)C)c1ccccc1 (stereo unspecified) |  | -72 | -65 |  |
| CCOC(=O)C(F)C(=O)Nc1c(C(C)C)cccc1C(C)C (stereo unspecified) | > 1000 | 1 |  |  |
| CCCCCCCCCCCCOC(=O)C(C(=O)Nc1c(C(C)C)cccc1C(C)C)c1ccccn1 (stereo unspecified) | 8 | -43 |  |  |
| CCCCCCCCCCCCC(C)(C)OC(=O)C(C(=O)Nc1c(OC)cc(OC)cc1OC)c1ccccc1 (stereo unspecified) | 20 |  |  |  |
| CCCCCCCCCCCCOC(=O)C(F)C(=O)Nc1c(C(C)C)cccc1C(C)C (stereo unspecified) | 32 | -36 |  |  |
| CCCCCCCOC(=O)C(C(=O)Nc1c(C(C)C)cccc1C(C)C)c1ccccc1 (stereo unspecified) | 50 | -71 | -47 | Of HDL-C [6]: 2%; Of non-HDL-C [7]: -21% |
